Results: ChEMBL document CHEMBL1153560, “In vitro activities of doripenem and six comparator drugs against 423 aerobic and anaerobic bacterial isolates from infected diabetic foot wounds” (2008)

Experiments:
Type in all cases: functional
[1] = test system: Porphyromonas asaccharolytica; assay: Antibacterial activity against Porphyromonas asaccharolyticus isolated from patient with diabetic foot infection after 44 to 48 hrs by agar dilution method
Outline: (§1)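 CLSI M11-A7 agar dilution: serial twofold drug dilutions made on the test day and added to molten agar. Spots of 10^5 CFU were applied by replicator, with drug-free control plates inoculated before and after each set. Incubation was 44 to 48 h at 37°C in an anaerobic chamber. MIC was the lowest concentration giving no growth or a marked change in growth versus controls.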

[2] = test system: Bacteroides thetaiotaomicron; assay: Antibacterial activity against Bacteroides thetaiotaomicron isolated from patient with diabetic foot infection assessed as percent resistant isolates after 44 to 48 hrs by agar dilution method
Outline: (§2)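 Agar dilution per CLSI M11-A7. Twofold drug dilutions made on the test day and added to molten agar. Replicator-applied inoculum of 10^5 CFU/spot. Drug-free control plates inoculated before and after each drug set. Incubation at 37°C for 44 to 48 h, anaerobic chamber. MIC taken as the lowest concentration giving no growth or a marked change in growth versus controls.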

Anaerococcus tetradius [3] = assay: Antibacterial activity against Anaerococcus tetradius isolated from patient with diabetic foot infection after 44 to 48 hrs by agar dilution method; outline: as §1
Porphyromonas somerae = assay: Antibacterial activity against Porphyromonas somerae isolated from patient with diabetic foot infection assessed as percent resistant isolates after 44 to 48 hrs by agar dilution method; outline: as §2
[4] = test system: Peptoniphilus asaccharolyticus; assay: Antibacterial activity against Peptoniphilus asaccharolyticus isolated from patient with diabetic foot infection assessed as percent resistant isolates after 44 to 48 hrs by agar dilution method; outline: as §2
[5] = test system: Parabacteroides distasonis; assay: Antibacterial activity against Parabacteroides distasonis isolated from patient with diabetic foot infection assessed as percent resistant isolates after 44 to 48 hrs by agar dilution method; outline: as §2
[Clostridium] innocuum [6] = Antibacterial activity against Clostridium innocuum isolated from patient with diabetic foot infection after 44 to 48 hrs by agar dilution method; outline: as §1
Anaerococcus tetradius [7] = assay: Antibacterial activity against Anaerococcus tetradius isolated from patient with diabetic foot infection assessed as percent resistant isolates after 44 to 48 hrs by agar dilution method; outline: as §2
Anaerococcus vaginalis [8] = assay: Antibacterial activity against Anaerococcus vaginalis isolated from patient with diabetic foot infection after 44 to 48 hrs by agar dilution method; outline: as §1
Bacteroides stercoris = assay: Antibacterial activity against Bacteroides stercoris isolated from patient with diabetic foot infection assessed as percent resistant isolates after 44 to 48 hrs by agar dilution method; outline: as §2
Bacteroides fragilis = assay: Antibacterial activity against Bacteroides fragilis isolated from patient with diabetic foot infection after 44 to 48 hrs by agar dilution method; outline: as §1
Finegoldia magna [9] = assay: Antibacterial activity against Finegoldia magna isolated from patient with diabetic foot infection assessed as percent resistant isolates after 44 to 48 hrs by agar dilution method; outline: as §2
[10] = test system: Clostridium malenominatum; assay: Antibacterial activity against Clostridium malenominatum isolated from patient with diabetic foot infection assessed as percent resistant isolates after 44 to 48 hrs by agar dilution method; outline: as §2
Cutibacterium acnes [11] = assay: Antibacterial activity against Propionibacterium acnes isolated from patient with diabetic foot infection assessed as percent resistant isolates after 44 to 48 hrs by agar dilution method; outline: as §2
Phocaeicola vulgatus = assay: Antibacterial activity against Bacteroides vulgatus isolated from patient with diabetic foot infection after 44 to 48 hrs by agar dilution method; outline: as §1
[12] = test system: Enterocloster clostridioformis; assay: Antibacterial activity against Clostridium clostridioforme isolated from patient with diabetic foot infection after 44 to 48 hrs by agar dilution method; outline: as §1
Anaerococcus prevotii [13] = assay: Antibacterial activity against Anaerococcus prevotii isolated from patient with diabetic foot infection after 44 to 48 hrs by agar dilution method; outline: as §1
Anaerococcus vaginalis [14] = assay: Antibacterial activity against Anaerococcus vaginalis isolated from patient with diabetic foot infection assessed as percent resistant isolates after 44 to 48 hrs by agar dilution method; outline: as §2
Bacteroides ovatus [15] = assay: Antibacterial activity against Bacteroides ovatus isolated from patient with diabetic foot infection after 44 to 48 hrs by agar dilution method; outline: as §1
[16] = test system: Anaerocolumna aminovalerica; assay: Antibacterial activity against Clostridium aminovalericum isolated from patient with diabetic foot infection after 44 to 48 hrs by agar dilution method; outline: as §1
Prevotella bivia [17] = assay: Antibacterial activity against Prevotella bivia isolated from patient with diabetic foot infection assessed as percent resistant isolates after 44 to 48 hrs by agar dilution method; outline: as §2
[18] = test system: Clostridium malenominatum; assay: Antibacterial activity against Clostridium malenominatum isolated from patient with diabetic foot infection after 44 to 48 hrs by agar dilution method; outline: as §1
Cutibacterium acnes [19] = assay: Antibacterial activity against Propionibacterium acnes isolated from patient with diabetic foot infection after 44 to 48 hrs by agar dilution method; outline: as §1
Bacteroides ovatus [20] = assay: Antibacterial activity against Bacteroides ovatus isolated from patient with diabetic foot infection assessed as percent resistant isolates after 44 to 48 hrs by agar dilution method; outline: as §2
[21] = test system: Peptoniphilus asaccharolyticus; assay: Antibacterial activity against Peptoniphilus asaccharolyticus isolated from patient with diabetic foot infection after 44 to 48 hrs by agar dilution method; outline: as §1
Bacteroides caccae [22] = assay: Antibacterial activity against Bacteroides caccae isolated from patient with diabetic foot infection assessed as percent resistant isolates after 44 to 48 hrs by agar dilution method; outline: as §2
Parabacteroides merdae [23] = assay: Antibacterial activity against Parabacteroides merdae isolated from patient with diabetic foot infection after 44 to 48 hrs by agar dilution method; outline: as §1
Finegoldia magna [24] = assay: Antibacterial activity against Finegoldia magna isolated from patient with diabetic foot infection after 44 to 48 hrs by agar dilution method; outline: as §1
Parvimonas micra = assay: Antibacterial activity against Peptostreptococcus micros isolated from patient with diabetic foot infection assessed as percent resistant isolates after 44 to 48 hrs by agar dilution method; outline: as §2
Anaerococcus prevotii [25] = assay: Antibacterial activity against Anaerococcus prevotii isolated from patient with diabetic foot infection assessed as percent resistant isolates after 44 to 48 hrs by agar dilution method; outline: as §2
Prevotella bivia [26] = assay: Antibacterial activity against Prevotella bivia isolated from patient with diabetic foot infection after 44 to 48 hrs by agar dilution method; outline: as §1
Bacteroides caccae [27] = assay: Antibacterial activity against Bacteroides caccae isolated from patient with diabetic foot infection after 44 to 48 hrs by agar dilution method; outline: as §1
[28] = test system: Enterocloster clostridioformis; assay: Antibacterial activity against Clostridium clostridioforme isolated from patient with diabetic foot infection assessed as percent resistant isolates after 44 to 48 hrs by agar dilution method; outline: as §2
Bacteroides uniformis = assay: Antibacterial activity against Bacteroides uniformis isolated from patient with diabetic foot infection after 44 to 48 hrs by agar dilution method; outline: as §1
[Clostridium] innocuum [29] = Antibacterial activity against Clostridium innocuum isolated from patient with diabetic foot infection assessed as percent resistant isolates after 44 to 48 hrs by agar dilution method; outline: as §2
Parabacteroides merdae [30] = assay: Antibacterial activity against Parabacteroides merdae isolated from patient with diabetic foot infection assessed as percent resistant isolates after 44 to 48 hrs by agar dilution method; outline: as §2
Clostridium perfringens = assay: Antibacterial activity against Clostridium perfringens isolated from patient with diabetic foot infection after 44 to 48 hrs by agar dilution method; outline: as §2

CCC[C@@H]1C[C@@H](C(=O)N[C@@H]([C@H]2O[C@H](SC)[C@H](O)[C@@H](O)[C@H]2O)[C@H](C)Cl)N(C)C1 [CLINDAMYCIN]
≤ 0.03 mg/L: MIC50 [1] | MIC50 (Cutibacterium acnes [19]) | MIC50 (Prevotella bivia [26])
0%: Activity (Finegoldia magna [9]) | Activity (Cutibacterium acnes [11]) | Activity (Parvimonas micra)
0.125 mg/L: MIC50 (Anaerococcus tetradius [3]) | MIC50 (Anaerococcus vaginalis [8]) | MIC50 (Anaerococcus prevotii [13]) | MIC50 [21]
18%: Activity (Anaerococcus tetradius [7]) | Activity (Anaerococcus vaginalis [14]) | Activity (Anaerococcus prevotii [25])
1 mg/L: MIC50 (Clostridium perfringens) | MIC90 (Clostridium perfringens)
64 mg/L: MIC90 [1] | MIC90 (Anaerococcus tetradius [3]) | MIC90 (Anaerococcus vaginalis [8]) | MIC90 (Anaerococcus prevotii [13])
> 64 mg/L: MIC90 (Phocaeicola vulgatus) | MIC90 (Bacteroides ovatus [15]) | MIC90 [21] | MIC90 (Parabacteroides merdae [23]) | MIC90 (Prevotella bivia [26]) | MIC90 (Bacteroides caccae [27]) | MIC90 (Bacteroides uniformis)
16 mg/L: MIC90 ([Clostridium] innocuum [6]) | MIC90 [12] | MIC90 [16] | MIC90 [18]
20%: Activity [2] | Activity [5] | Activity (Bacteroides stercoris) | Activity (Bacteroides ovatus [20]) | Activity (Bacteroides caccae [22]) | Activity (Parabacteroides merdae [30])
0.5 mg/L: MIC50 ([Clostridium] innocuum [6]) | MIC50 (Bacteroides fragilis) | MIC50 [12] | MIC50 [16] | MIC50 [18] | MIC50 (Finegoldia magna [24])
2 mg/L: MIC90 (Bacteroides fragilis) | MIC50 (Phocaeicola vulgatus) | MIC50 (Bacteroides ovatus [15]) | MIC90 (Cutibacterium acnes [19]) | MIC50 (Parabacteroides merdae [23]) | MIC90 (Finegoldia magna [24]) | MIC50 (Bacteroides caccae [27]) | MIC50 (Bacteroides uniformis)
23%: Activity [10] | Activity [28] | Activity ([Clostridium] innocuum [29])
12%: Activity (Porphyromonas somerae)
21%: Activity (Prevotella bivia [17])
25%: Activity [4]

C[C@@H](O)[C@H]1C(=O)N2C(C(=O)O)=C(S[C@@H]3CN[C@H](CNS(N)(=O)=O)C3)[C@H](C)[C@H]12 [DORIPENEM]
0.125 mg/L: MIC90 (Cutibacterium acnes [19]) | MIC90 (Finegoldia magna [24]) | MIC90 (Prevotella bivia [26])
0.25 mg/L: MIC50 (Bacteroides fragilis) | MIC90 (Bacteroides fragilis) | MIC50 (Phocaeicola vulgatus) | MIC50 (Bacteroides ovatus [15]) | MIC50 (Parabacteroides merdae [23]) | MIC50 (Bacteroides caccae [27]) | MIC50 (Bacteroides uniformis)
0%: Activity [2] | Activity (Porphyromonas somerae) | Activity [4] | Activity [5] | Activity (Anaerococcus tetradius [7]) | Activity (Bacteroides stercoris) | Activity (Finegoldia magna [9]) | Activity [10] | Activity (Cutibacterium acnes [11]) | Activity (Anaerococcus vaginalis [14]) | Activity (Prevotella bivia [17]) | Activity (Bacteroides ovatus [20]) | Activity (Bacteroides caccae [22]) | Activity (Parvimonas micra) | Activity (Anaerococcus prevotii [25]) | Activity [28] | Activity ([Clostridium] innocuum [29]) | Activity (Parabacteroides merdae [30])
≤ 0.015 mg/L: MIC50 [1] | MIC50 (Anaerococcus tetradius [3]) | MIC50 (Anaerococcus vaginalis [8]) | MIC50 (Anaerococcus prevotii [13]) | MIC50 [21] | MIC50 (Clostridium perfringens)
1 mg/L: MIC90 ([Clostridium] innocuum [6]) | MIC90 (Phocaeicola vulgatus) | MIC90 [12] | MIC90 (Bacteroides ovatus [15]) | MIC90 [16] | MIC90 [18] | MIC90 (Parabacteroides merdae [23]) | MIC90 (Bacteroides caccae [27]) | MIC90 (Bacteroides uniformis)
0.03 mg/L: MIC90 [1] | MIC90 (Clostridium perfringens)
0.06 mg/L: MIC90 (Anaerococcus tetradius [3]) | MIC50 ([Clostridium] innocuum [6]) | MIC90 (Anaerococcus vaginalis [8]) | MIC50 [12] | MIC90 (Anaerococcus prevotii [13]) | MIC50 [16] | MIC50 [18] | MIC50 (Cutibacterium acnes [19]) | MIC90 [21] | MIC50 (Finegoldia magna [24]) | MIC50 (Prevotella bivia [26])
